# Compound activity as filed in PubChem BioAssay.
# The list is not random: actives were taken first. Their share in the collection is about 3.1%.
# FGF22 binding – shifts melting point of recombinant human FGF22 | Q9HCT0 | recombinant FGF22 thermal shift, SYPRO orange fluorescence; percent of sucrose octasulfate shift, DMSO zero | activity (Tm shift, normalised), % at 9.99 µM | 340,000 tested, 1.5% active;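 active means mean Tm shift, scaled 0 neutral to 100 positive control, at about 1.3% or above, every replicate too, limit read from the data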
# Target sequence (Q9HCT0 whole entry, looked up): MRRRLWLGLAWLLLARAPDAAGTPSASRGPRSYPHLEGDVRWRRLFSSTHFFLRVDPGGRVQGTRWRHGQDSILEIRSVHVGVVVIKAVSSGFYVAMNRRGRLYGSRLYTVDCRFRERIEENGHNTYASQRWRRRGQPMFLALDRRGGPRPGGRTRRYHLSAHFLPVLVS
# FN deposit inh – fibronectin deposition inhibition; AID 743247; 350,000 tested, 0.086% active; AH1F fibroblasts, Alexa488-fibronectin deposition fluorescence, overnight; inhibition, % at 12.6 µM;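 active means mean inhibition across replicates of 30% or more, regardless of how many single replicates reach that level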;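 further: positive control wells lacked labelled fibronectin entirely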
#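 material = AH1F fibroblast monolayer depositing Alexa488-labelled fibronectin into matrix | amount = 10000 AH1F cells/well | buffer or medium = DMEM plus 2% serum, read in PBS | incubation = 1 h cell adhesion before compound, then overnight fibronectin incubation | detection = fluorescence at 485 nm excitation, 525 nm emission | evaluation = percent inhibition as loss of matrix-bound fibronectin fluorescence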
# HIV Env fusion – HIV envelope-mediated fusion inhibition; HeLa-JRFL Env/CEM21 cell fusion, luciferase; inhibition, % at 12.3 µM; 360,000 tested, 1.1% active; AID 651610;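 active means mean replicate inhibition score of at least 50 and every replicate individually at or above 50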;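 further: 0% = plate neutral controls and 100% = maraviroc near 300 nM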
# EWS-Fli inh – EWS/Fli transcriptional activity inhibition. inhibition, % at 12.6 µM. 350,000 tested, 0.67% active. A673 NR0B1-luciferase reporter, viability-normalised;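 active means mean inhibition of at least 50% after viability correction, with every replicate also passing that limit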;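 further: firefly luciferase signal divided by Alamar Blue viability fluorescence both relative to DMSO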
# PGC1a acetyl inh – lowers PGC1a acetylation signal in U2OS cells. AlphaScreen anti-acetyl-lysine; with virally co-expressed GCN5 acetyltransferase. inhibition, % at 15.6 µM. 350,000 tested, 0.17% active. AID 651687;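 active means every replicate shows inhibition of at least 40%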;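 further: 0% = neutral control wells and 100% = positive control wells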
# PAX8 reporter – PAX8 transcriptional activity inhibition; 360,000 tested, 1.2% active; RMG-I TPO-luciferase reporter, SteadyGlo, 24 h; inhibition, % at 12.6 µM;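 active means mean replicate inhibition at least 60% with every replicate also reaching 60%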;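 further: luciferase light reporting Pax8 driven TPO promoter activity; plate controls were median of neutral control wells for no effect and mitoxantrone controls for full effect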
# Starred values were filed as active, the others as inactive; x = no result given; ! = a repeat was not active; [ ] = another dose, or the depositor's remark.
SMILES,FGF22 binding,FN deposit inh,HIV Env fusion,EWS-Fli inh,PGC1a acetyl inh,PAX8 reporter
COc1ccc(/C=C/c2ccc3cccc(O)c3n2)c(OC)c1OC,0,35*,-356,-27,2,-10
COc1cc(C(=O)Nc2nnc(SC)s2)c([N+](=O)[O-])cc1OC,44*,1,8,2,x,26
O=S1(=O)c2ccc(Br)cc2N2CCC[C@@H]2CN1Cc1ccc(Cl)cc1,0,2,23,-11,x,9
CC(C)c1ccc2occ(-c3nn[nH]n3)c(=O)c2c1,44*,-8,4,8,5,12
COc1ccccc1Nc1nc(-c2sc(NC(=O)c3ccco3)nc2C)cs1,0,30,6,18,x,37
COc1cc2ncnc(NCc3ccccc3)c2cc1OC,x,x,x,x,22,x
Cc1nc([N+](=O)[O-])c(Br)n1CC(=O)c1ccccc1,x,x,x,x,-8,x
C[C@@H]1CCCCO[C@H](CN(C)C(=O)NC2CCCCC2)[C@H](C)CN([C@@H](C)CO)C(=O)c2cc(NS(=O)(=O)c3ccc(Cl)cc3)ccc2O1,0,-19,-23[16.7 µM],-5,0,80*
O=C(COC(=O)c1cccc(S(=O)(=O)N2CCc3ccccc32)c1)NCc1ccco1,44*,-2,-5,-14,2,13
CCCOP(=O)(c1ccc(N(C)C)cc1)C(O)c1c(Cl)cccc1Cl (stereo unspecified),0,4,73*,0,-7,-15
O=C(C[C@H]1CC[C@@H]2[C@H](COC[C@H](O)CN2S(=O)(=O)c2ccccc2)O1)Nc1ccc(-c2ccccc2)cc1,0,-13,x,6,8,63*
O=C(c1ccccc1F)N1CCCC(C(=O)N2CCN(c3ccccc3)CC2)C1 (stereo unspecified),0,1,-5,-4,x,12
CN(Cc1cnn(-c2ccccc2)c1)C(=O)c1cccc(S(=O)(=O)N(C)c2ccccc2)c1,0,x,13,10,-7,16
C[C@H](CO)N1C[C@H](C)[C@@H](CN(C)C(=O)C2CC2)Oc2cc(-c3ccc(C(=O)N(C)C)cc3)ccc2S1(=O)=O,x,x,0[16.7 µM],17,-6,x
COc1cccc2c(SCC(=O)N/N=C/c3ccc(O)cc3O)cc(C)nc12,3.0*,x,-3,7,-13,40
C[C@@H]1CN([C@@H](C)CO)C(=O)CCCn2nncc2CO[C@H]1CN(C)S(=O)(=O)c1ccc(Cl)cc1,0,10,-9,1,97*!,102*!
CO[C@H]1CN(C)C(=O)c2ccc(NS(C)(=O)=O)cc2OC[C@@H](C)N(C(=O)NC(C)C)C[C@H]1C,0,8,5[16.7 µM],1,0,-7
O=C1/C(=C/c2ccccn2)SC(=S)N1NS(=O)(=O)c1ccccc1,x,7,-5,-5,x,7
COCC#Cc1ccc([C@H]2[C@@H](CO)N3CCCCN(Cc4cccnc4)C[C@H]23)cc1,0,-18,x,-7,2,27
C[C@H]1CN([C@@H](C)CO)C(=O)Cc2cc(NC(=O)CCN3CCOCC3)ccc2O[C@@H]1CN(C)C(=O)Nc1ccccc1,0,x,x,-4,3,2
Cc1ccc(NC(=O)Cc2ccc(Cl)cc2)cc1S(=O)(=O)N1CCCCCC1,0,-4,x,19,-11,26
CC(C)NC(=O)N[C@H]1C=C[C@@H](CC(=O)NCc2ccc(Oc3ccccc3)cc2)O[C@H]1CO,0,-2,-9[16.7 µM],-1,-9,5
Cc1cc(C)c(S(=O)(=O)Nn2cnnc2)c(C)c1,0,33*,10,9,19,1
C[C@H](CO)N1C[C@H](C)[C@@H](CN(C)Cc2ccccc2)Oc2c(NC(=O)C3CCCCC3)cccc2C1=O,0,-23,7[16.7 µM],-5,x,-3
CCCNC(=O)C[C@H]1CC[C@H]2[C@@H](COC[C@H](O)CN2CC2CCCCC2)O1,0,0,x,x,-4,x
SMILES,FGF22 binding,FN deposit inh,HIV Env fusion,EWS-Fli inh,PGC1a acetyl inh,PAX8 reporter
CO[C@H]1CN(C)C(=O)c2ccc(NC(=O)c3ccc(Oc4ccccc4)cc3)cc2OC[C@H](C)NC[C@H]1C,0,7,14[16.7 µM],18,-14,37
CN(C[C@H]1N[C@@H](CO)[C@@H]1c1ccc(C2=CCCC2)cc1)C(=O)c1ccncc1,x,21,x,42,-19,81*
C[C@H](CO)N1C[C@H](C)[C@H](CN(C)C(=O)NC2CCCC2)Oc2cc(C#Cc3ccc(F)cc3)ccc2S1(=O)=O,0,-3,63*[16.7 µM],28,19,x
C[C@@H]1CN([C@@H](C)CO)C(=O)Cc2cc(NC(=O)CCCCCC(=O)Nc3ccccc3N)ccc2O[C@@H]1CN(C)Cc1ccc(C(F)(F)F)cc1,0,-4,47[16.7 µM],34,0,90*
Cc1ccc(S(=O)(=O)Nc2ccc3c(c2)C(=O)N([C@@H](C)CO)C[C@@H](C)[C@@H](CN(C)S(=O)(=O)c2ccc(F)cc2)OCCCC[C@@H](C)O3)cc1,0,x,-22[16.7 µM],-8,0,68*
C[C@@H]1CN([C@H](C)CO)C(=O)c2cccc(NC(=O)Nc3ccc(C(F)(F)F)cc3)c2O[C@H]1CN(C)CC1CC1,0,x,-2[16.7 µM],3,1,78*
CC[C@@H]1CCC[C@@H](O)[C@@H](C)C(=O)O[C@H](C)[C@@H](C)C/C=C(C)/C(OC)=C\C(=O)N(C)C([C@@H](C)CC)C(=O)N(C)[C@@H](C(C)C)C(=O)N(C)[C@@H](COC)C(=O)N2CCC[C@H]2C(=O)N(C)[C@@H](C(C)C)C(=O)N2CCC[C@H]2C(=O)O1 (stereo partly specified),0,3,20,20,32,88*
COc1ccc(NC(=O)C2=C(C)NC(=O)NC2c2cccs2)c(OC)c1 (stereo unspecified),44*,3,8,2,4,7
C[C@H]1CN([C@@H](C)CO)C(=O)c2cccc(NC(=O)Nc3ccc4c(c3)OCO4)c2O[C@H]1CN(C)C(=O)Nc1ccc2c(c1)OCO2,0,x,-4[16.7 µM],-12,-6,-20
Cc1c(C(=O)NCc2ccc(F)cc2)c(-c2ccccc2)nn1-c1ccccc1,x,-3,-12,x,5,21
CCN(CC)CCNCc1cc(Cl)c(OCC(=O)Nc2ccccc2)c(OC)c1,0,-8,0,7,-4,6
COC(=O)C1CC(O)CN1C(=O)Nc1ccccc1 (stereo unspecified),43*,-1,0,-2,x,9
